Measured values collected from several papers.
Protocols differ between the studies behind these lines.
Target: Serine/threonine-protein kinase LATS1 (LATS1, Homo sapiens, UniProt O95835)
Sequence (O95835 1-1130, as in one of the studies): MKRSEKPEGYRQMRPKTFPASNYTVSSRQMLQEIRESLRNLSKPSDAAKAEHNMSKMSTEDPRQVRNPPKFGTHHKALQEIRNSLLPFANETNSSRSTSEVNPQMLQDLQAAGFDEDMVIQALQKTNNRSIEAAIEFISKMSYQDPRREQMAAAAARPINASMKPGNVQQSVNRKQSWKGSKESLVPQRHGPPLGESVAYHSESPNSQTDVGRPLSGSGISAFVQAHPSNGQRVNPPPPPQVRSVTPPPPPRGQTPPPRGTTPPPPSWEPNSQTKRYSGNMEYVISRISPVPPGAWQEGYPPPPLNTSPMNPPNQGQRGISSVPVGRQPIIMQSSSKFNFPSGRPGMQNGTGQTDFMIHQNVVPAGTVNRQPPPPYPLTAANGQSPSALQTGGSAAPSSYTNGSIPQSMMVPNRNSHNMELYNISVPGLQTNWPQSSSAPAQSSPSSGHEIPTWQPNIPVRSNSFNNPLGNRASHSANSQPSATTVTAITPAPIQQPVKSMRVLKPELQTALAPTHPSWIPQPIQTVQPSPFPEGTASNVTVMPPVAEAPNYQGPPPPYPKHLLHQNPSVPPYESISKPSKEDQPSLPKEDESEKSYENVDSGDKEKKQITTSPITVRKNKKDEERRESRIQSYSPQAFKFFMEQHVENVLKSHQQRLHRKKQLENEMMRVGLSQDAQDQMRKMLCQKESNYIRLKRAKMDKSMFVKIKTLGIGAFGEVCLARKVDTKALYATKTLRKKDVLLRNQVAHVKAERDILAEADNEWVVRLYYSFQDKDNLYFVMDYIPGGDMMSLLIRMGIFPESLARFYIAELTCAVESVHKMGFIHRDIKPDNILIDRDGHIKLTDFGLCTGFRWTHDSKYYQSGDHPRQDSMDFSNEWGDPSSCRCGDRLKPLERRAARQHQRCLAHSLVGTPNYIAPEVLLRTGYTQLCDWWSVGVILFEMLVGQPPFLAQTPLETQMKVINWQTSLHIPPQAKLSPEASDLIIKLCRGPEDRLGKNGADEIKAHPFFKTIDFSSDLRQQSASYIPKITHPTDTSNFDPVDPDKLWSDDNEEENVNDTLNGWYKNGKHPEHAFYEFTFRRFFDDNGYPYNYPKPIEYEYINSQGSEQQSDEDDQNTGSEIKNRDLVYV

SMILES	effect on	method	tested at	remaining binding [%]
CNC(=O)[C@@H]1CC[C@@H](n2c(-c3ccc4cnccc4c3)nc3ccc(C(=O)NCc4cccc(C(N)=O)c4)cc32)C1	binding	competition with immobilised ligand	1 µM	100
COc1ncc2cc3ccccc3nc2c1C#N	cell-free assay	competition with immobilised ligand	5 µM	93
O=C(NCCCN1CCOCC1)c1ccc(Nc2nccc(-c3cc4ccccc4s3)n2)cc1	binding	competition with immobilised ligand	1 µM	100
O=C(NCC1CCOCC1)c1n[nH]cc1NC(=O)c1c(F)cccc1F	binding	competition with immobilised ligand	1 µM	100
CN(c1nccc(-c2cnn3ncccc23)n1)C1CC1	binding	–	1 µM	82
O=C(c1ccc(Nc2ncc(Cl)c(-c3cc4ccccc4s3)n2)cc1)N1CCC(N2CCCC2)CC1	binding	competition with immobilised ligand	1 µM	60
COc1cnc(Nc2cccc(S(N)(=O)=O)c2)nc1N1CCN(c2ccccc2)C(=O)C1	binding	competition with immobilised ligand	1 µM	90
NS(=O)(=O)c1cc(NC(=O)Cc2ccccc2)ccc1Oc1cccc(Cl)c1	cell-free assay	competition with immobilised ligand	1 µM	79
C[C@H]1CCN(c2nccc(-c3cnn4ncccc34)n2)C1	binding	–	1 µM	100
O=C(NCCCC1CCCCC1)c1ccc(CNC(=O)c2cnn(-c3ccccc3)c2C(F)(F)F)cc1	cell-free assay	competition with immobilised ligand	0.1 µM	100
COc1ccnn2ncc(-c3ccnc(N(C)C)n3)c12	binding	–	1 µM	100
O=C(c1ccc(Nc2nccc(-c3cc4ccccc4s3)n2)cc1)N1CCC(N2CCCC2)CC1	binding	competition with immobilised ligand	1 µM	93
CN(C)c1nccc(-c2cnn3ncccc23)n1	binding	–	1 µM	100
CCOCCn1cc(C(=O)Nc2ccc(-n3nc(-c4cccnc4)cc3C(F)(F)F)cn2)ccc1=O	cell-free assay	competition with immobilised ligand	1 µM	69
CN(CCCC(F)(F)F)c1nccc(-c2cnn3ncccc23)n1	binding	–	1 µM	78
O=C(O)c1cc(-c2ccc(C3CCNCC3)cc2)c2ccc(-c3ccc(C(F)(F)F)cc3)cc2c1	cell-free assay	competition with immobilised ligand	1 µM	88
C=CC(=O)N1CCC(C(=O)NCC(=O)N2CCN(c3nc(-c4cnc(N)nc4C(F)F)nc(N4CCOCC4)n3)CC2)CC1	binding	competition with immobilised ligand	1 µM	100
N#Cc1ccc(Nc2ccc3[nH]c(=O)[nH]c3c2)c(Cl)c1	cell-free assay	competition with immobilised ligand	1 µM	76
C[C@@H](c1ccc(-n2cnc3c(N)ncnc32)cc1)N1CCc2nn(C)c(Cc3ccccc3)c2C1=O	binding	competition with immobilised ligand	0.1 µM	100
O=C(O)[C@@H]1[C@@H](Cn2nnc3ccccc3c2=O)CC[C@H]1C(=O)c1ccc(OCCC2CCOCC2)cc1	cell-free assay	competition with immobilised ligand	1 µM	90
N[C@@H]1CCN(c2nccc(-c3cnn4ncccc34)n2)C1	binding	–	1 µM	100
